# Kir21 block – inhibitors of mouse Kir2.1 inward-rectifier potassium channel. Inward rectifier potassium channel 2 (Mus musculus), P35561. HEK293-Kir2.1, FluxOR thallium flux fluorescence; hits give low values. B-score at 10 µM. 0.85% of 310,000 active. AID 1672, 2009;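 active means fluorescence ratio B-score at or below minus 3 SD of library scores, with starting-brightness B-score within 2 SD, cut at about -4.2 in these data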;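 further: channel flux triggered by added potassium and thallium sulfate stimulus; B-score of peak minus minimum fluorescence over baseline after thallium stimulus; more negative B-score means stronger Kir2.1 block with less thallium influx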
# KCNQ1 pot – potentiators or activators of KCNQ1 channel, primary screen, cell-based, thallium flux, high-throughput; B-score at 10 µM; Potassium voltage-gated channel subfamily KQT member 1 (Homo sapiens), P51787; CHO-K1 KCNQ1, thallium flux FluxOR fluorescence; hits give high values; 0.35% of 310,000 active;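 active means fluorescence ratio B-score, a plate-corrected score, at least three library SD, with initial intensity B-score within 5 SD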
#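 Medium – assay buffer, equal DMSO in all wells · Material – CHO-K1 cell line with stable KCNQ1 potassium channel expression · Signal – kinetic FluxOR thallium fluorescence, 10-s 1-Hz baseline, 110-s post-stimulus read · Compound – single concentration per compound, DMSO matched to controls · Schedule – 37 °C overnight plating, 90-min dark dye load, 20-min compound pretreatment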
# KCNQ1 block – inhibitors of human KCNQ1 channel, primary screen, cell-based, thallium flux, high-throughput; Potassium voltage-gated channel subfamily KQT member 1 (Homo sapiens), P51787; CHO-K1 KCNQ1, FluxOR thallium flux fluorescence; hits give high values; B-score at 10 µM; 1.3% of 310,000 active; AID 2642, 2010;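 active means compounds whose thallium flux B-score, printed positive for inhibition, exceeds three library SD while starting fluorescence stays within three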;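 further: channel opened by potassium depolarization with thallium stimulus after 20 min compound exposure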
# KCNK9 block – KCNK9 potassium channel inhibitors, primary screen, HEK293 cells, thallium flux. FluxOR thallium flux fluorescence; hits give low values. B-score at 10 µM. 1.2% of 310,000 active. AID 488922, 2010;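 active means ratio B-score over 3 SD below the library mean, with starting fluorescence within 5 SD of its mean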;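 further: negative B-score means less thallium flux so channel inhibition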
# Target sequence (Q9NPC2 whole entry, looked up): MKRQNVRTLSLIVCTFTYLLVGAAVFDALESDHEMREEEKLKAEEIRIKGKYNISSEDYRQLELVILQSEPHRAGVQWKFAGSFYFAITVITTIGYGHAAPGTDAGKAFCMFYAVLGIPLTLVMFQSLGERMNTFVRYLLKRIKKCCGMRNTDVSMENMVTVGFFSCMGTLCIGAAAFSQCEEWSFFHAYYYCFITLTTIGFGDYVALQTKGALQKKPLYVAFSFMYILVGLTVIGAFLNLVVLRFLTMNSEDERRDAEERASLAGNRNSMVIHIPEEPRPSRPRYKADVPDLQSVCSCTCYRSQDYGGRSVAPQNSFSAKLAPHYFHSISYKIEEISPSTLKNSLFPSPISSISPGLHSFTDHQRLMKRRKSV
# KCNK3 inh – human KCNK3 channel inhibitors, primary screen, CHO cells, FluxOR thallium flux, B-score; FluxOR fluorescence; hits give low values; Potassium channel subfamily K member 3 (Homo sapiens), O14649; AID 602410, 2012; 0.84% of 340,000 active; B-score at 10 µM;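 active means B-score under library mean minus 4 SD, starting fluorescence ratio at most library mean plus 5 SD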;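 further: more negative B-score means stronger inhibition of thallium flux through KCNK3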
# hERG rescue – hERG rescue from dofetilide block, primary screen, cell-based, CHO-hERG, FluxOR thallium flux, dofetilide IC70. Voltage-gated inwardly rectifying potassium channel KCNH2 (Homo sapiens), Q12809. dofetilide IC70 present. activation (rescue from dofetilide block), less the hit threshold, % at 10 µM. 0.51% of 310,000 active. AID 1511, 2009;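 active means activation above the mean of controls blocked by dofetilide plus 5 SD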;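 further: thallium influx through hERG after potassium depolarization seen as dye fluorescence rise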
# Active calls of the source: *; i = inactive; · = no result shown. Compounds with a hit are over-represented: about 3.7% of the library has one in this group of screens.
SMILES,Kir21 block,KCNQ1 pot,KCNQ1 block,KCNK9 block,KCNK3 inh,hERG rescue
OC(CNCc1ccccc1)(c1ccc(F)cc1)c1ccc(F)cc1,-7.32*,i,i,-7.73*,i,-13.4
CCOc1cc(N2CCOCC2)c(OCC)cc1NC(=O)CCC1CCCC1,0.46,i,i,i,i,6.9*
Cc1onc(-c2ccccc2Cl)c1C(=O)NC(=S)Nc1ccccc1F,-0.91,i,i,i,i,0.6
CCOC(=O)C1(Cc2cccc(OC)c2)CCCN(Cc2cc(OC)c(O)c(OC)c2)C1 (stereo unspecified),-0.34,i,i,i,i,-6.4
Cc1ccc(CNC(=O)c2ccc3c(=O)[nH]c4c(C(=O)NCC5CCCO5)sc(=S)n4c3c2)cc1 (stereo unspecified),-0.13,i,10*,i,i,-9.0
Brc1cc2c(cc1C1OCCCO1)OCO2,·,·,·,·,i,·
CC(C)=CCc1c(O)cc2c(=O)c3ccc(O)cc3oc2c1O,0.22,i,i,-12*,i,-11.4
Oc1c(N=NC(=S)Nc2ccccc2F)c2ccccc2n1Cc1ccccc1F,-0.1,23*,i,i,i,28.9*
Cc1ccc(NC(=S)N/N=C/c2c(Cl)cccc2Cl)c(C)c1,-0.58,i,i,i,i,7.7*
O=C(O)c1ccc(N/N=C/C=C/c2ccc([N+](=O)[O-])o2)cc1,-1.38,i,i,i,i,-4.5
CCc1ccc(NC(=O)COc2cccc(-n3cnnn3)c2)cc1,-0.46,i,i,i,i,-3.7
Cn1c(NNC(=O)C(c2ccccc2)c2ccccc2)cc(=O)n(C)c1=O,1.01,i,i,i,i,4.9*
O=C(COC(=O)C1(c2ccccc2F)CCCC1)NCc1cccs1,-6.85*,i,i,i,i,-6.2
Cc1ccc(CSCc2nc3ccccc3[nH]2)cc1,-0.6,i,i,i,i,-3.4
O=C(/C=C/c1cn(CC(O)CN2CCOCC2)c2ccccc12)c1cccs1 (stereo unspecified),-3,i,6*,i,·,-23.1
C=CCn1c(C)cc(-c2csc(NCC)n2)c1C,-0.3,i,6*,i,i,-12.1
NS(=O)(=O)c1ccc(CCNC(=O)C2CCCN2S(=O)(=O)c2cccc3nsnc23)cc1 (stereo unspecified),-0.46,i,i,i,i,-2.3
CCOc1cccc(N2CCN(CCNC(=O)Nc3ccc(C)cc3)CC2)c1C,0.35,i,i,i,i,-11.8
O=C(Nc1ccccc1N1CCN(c2ccc(F)cc2)CC1)C1CCCCC1,0.84,i,i,-6.67*,i,-7.2
CC1CN(C(=O)CCC(=O)NCCCc2ccccc2)c2ccccc2O1 (stereo unspecified),-0.62,i,i,i,i,-10.7
COc1ccc(CSc2ccc(-c3nc4ccccn4c3NCc3ccccc3)cc2OC)cc1,-1.17,i,6*,i,i,-7.4
O=C(Nc1ccccc1)C1C2CCC3C(CCC21)C3(Cl)Cl (stereo unspecified),-0.52,i,i,i,i,-1.2
CC(NNC(=S)N1CCN(c2ccccn2)CC1)c1nccc2ccccc12 (stereo unspecified),·,·,·,·,i,·
N#Cc1ccc(/C=C/C(=O)c2cccnc2)cc1,-8.99*,i,6*,i,i,-14.8
CCC(C)C(=O)Nc1nc(C)c(-c2csc(Nc3cc(Cl)ccc3OC)n2)s1 (stereo unspecified),-0.33,i,i,i,i,-12.3
SMILES,Kir21 block,KCNQ1 pot,KCNQ1 block,KCNK9 block,KCNK3 inh,hERG rescue
CC(C)(C)c1ccc(NC(=O)NC2CCCc3ccccc32)cc1 (stereo unspecified),-0.91,i,6*,i,i,-4.5
Cc1ccc(CC(NC(=O)C2CCCCC2)C(=O)O)cc1 (stereo unspecified),·,·,·,·,i,·
Cc1cc(C)cc(NC(=O)NCc2c(-c3ccccc3)noc2C)c1,0.15,i,i,i,i,-10.2
O=C(CCNc1ccc(F)cc1)c1cccc([N+](=O)[O-])c1,-1.31,i,6*,i,i,-18.4
Cc1nc(N2CCN(Cc3ccccc3)CC2)c(C#N)c2c1COC(C)(C)C2,-7.51*,i,i,i,i,-12.5
CCCSCCCNC(=O)c1ccc(C)c(NC(=O)C2=C(C)OCCS2)c1,1.36,i,i,i,i,-5.6
Cc1ccccc1OCc1nc2ccccc2c(=O)n1/N=C/c1cn[nH]c1-c1ccccc1,0.03,i,i,i,i,-12.9
COc1ccccc1CCNCc1ccc(OC)c(OCc2ccccc2)c1,-8.5*,i,i,i,i,-24.3
COC(=O)[C@H](CC(C)C)N1Cc2cc(OC)cc(OC)c2-c2ccccc2S1(=O)=O,·,·,·,·,i,·
O=C(/C=C/c1ccccc1[N+](=O)[O-])Nc1cc(S(=O)(=O)N2CCOCC2)ccc1N1CCOCC1,·,·,·,·,i,·
Cc1cccc(N=Nc2ccc(O)c3ncccc23)c1,-0.91,10*,i,i,i,2.2
CC(=O)SC1CC(=O)C=C2CCC3C4CCC(=O)OC4(C)CCC3C21C (stereo unspecified),·,·,·,·,i,·
CS(=O)(=O)N(CC(O)Cn1c2ccccc2c2ccccc21)c1ccccc1 (stereo unspecified),-1.2,i,i,i,i,-7.5
O=[N+]([O-])c1ccc(O)c(/C=N\N=C2c3ccccc3-c3ccccc32)c1,0.19,i,7*,i,i,-16.7
COc1ccc(CN2C(=O)[C@@H]3Cc4c([nH]c5ccccc45)C(C)(C)N3C2=O)cc1,-0.39,i,i,i,i,-4.1
CCCCCCc1cc2cc(-c3nnc(-c4cc(OC)c(OC)c(OC)c4)o3)c(=O)oc2cc1O,-3.92,i,15*,i,·,-9.7
CC(Oc1ccc(Br)cc1)C(=O)Nc1ccc(S(=O)(=O)N(C)C2CCN(C)CC2)cc1 (stereo unspecified),-1.01,10*,i,i,i,-15.8
O=C(Nc1nc2c(Br)cc(Br)cc2c(=O)s1)C1CCC1,-0.07,i,i,i,i,5.9*
Cc1cc(O)cc2c1C1CCC3(C)C(O)CCC3C1C=C2 (stereo unspecified),·,·,·,·,i,·
COc1ccc(-n2c(-c3ccc(Cl)cc3)c[n+]3c2CCc2ccccc2-3)cc1,-2.35,i,11*,i,i,-19.2

# Screening data: PubChem, Johns Hopkins Ion Channel Center
